Assay outcomes: PubChem BioAssay, several laboratories
Most compounds without a hit are left out; they make up all but 4.9% or so of the library.
HSF1 activator = HSF-1 activators, primary screen, NIH3T3-HGL cells, MG132 stress, luminescence, single point. NIH3T3-HGL HSF-1 luciferase reporter, 8 h; 100% = twice DMSO control signal. activation, % at 9 µM. 300,000 tested, 1.7% active. AID 504408, 2011;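 active means mean replicate activation of at least 50% with a set share of replicates each reaching 50%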;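 further: 0% = median of the neutral control wells and 100% = twice that signal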
CHT inh = inhibitors of human choline transporter CHT; 310,000 tested, 0.86% active; High affinity choline transporter 1 (Homo sapiens), Q9GZV3; CHT-expressing cells, membrane potential dye, choline response; hits give low values; B-score at 10 µM;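 active means B-score over 3 SD under the library average, and starting fluorescence ratio not unusually high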;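 further: choline stimulus applied at its EC90 after an EC20 pre-addition; B-score computed on integrated fluorescence ratio after choline addition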
Target sequence (Q9GZV3 whole entry, looked up): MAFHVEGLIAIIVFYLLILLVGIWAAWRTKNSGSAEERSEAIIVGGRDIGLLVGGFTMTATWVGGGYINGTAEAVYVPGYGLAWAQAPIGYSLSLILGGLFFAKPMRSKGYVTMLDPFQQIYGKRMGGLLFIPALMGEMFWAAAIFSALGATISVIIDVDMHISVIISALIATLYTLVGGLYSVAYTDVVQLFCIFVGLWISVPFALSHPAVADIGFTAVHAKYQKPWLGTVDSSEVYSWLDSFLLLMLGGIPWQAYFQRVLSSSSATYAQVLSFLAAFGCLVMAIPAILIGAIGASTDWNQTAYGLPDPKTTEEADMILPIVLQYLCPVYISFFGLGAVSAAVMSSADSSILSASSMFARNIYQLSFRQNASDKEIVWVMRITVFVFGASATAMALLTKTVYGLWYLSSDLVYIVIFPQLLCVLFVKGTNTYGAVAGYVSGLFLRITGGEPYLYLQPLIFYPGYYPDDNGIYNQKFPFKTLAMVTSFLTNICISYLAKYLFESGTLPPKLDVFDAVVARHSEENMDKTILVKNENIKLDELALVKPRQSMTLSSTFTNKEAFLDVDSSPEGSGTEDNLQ
HSF1 inhib = HSF1 inhibitors in luciferase reporter cells, primary screen, cell-based, NIH3T3, luminescence; AID 2098, 2009; NIH3T3-HGL HSE-luciferase, MG132-induced, luminescence 8 h; hits give low values; 300,000 tested, 0.77% active; activity change, negative = inhibition, % at 7.5 µM (by protocol);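 active means more than half of replicate wells show activity change below -50%, luminescence cut by over half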;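 further: luciferase reports HSF-1 transcriptional activity via heat shock element; 0% = median of DMSO wells and -100% = zero luminescence signal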
PHOSPHO1 block = PubChem AID 1565; Phosphoethanolamine/phosphocholine phosphatase (Homo sapiens), Q8TCT1; recombinant PHOSPHO1, absorbance phosphatase assay; inhibition, % at 13.3 µM; 290,000 tested, 1.1% active; in the data active means inhibition above about 60%
CHT PAM = CHT positive allosteric modulators, primary screen, cell-based, membrane potential dye, choline EC20. CHT-expressing cells; hits give high values; LV-AA mutant CHT in HEK293 cells. B-score at 10 µM. 310,000 tested, 0.49% active. AID 488977, 2010;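 active means initial fluorescence not abnormally high and integrated response B-score, plate-corrected, over 3 SD above library mean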
Hep lipid drop = inhibitors of hepatocyte lipid droplet formation, primary screen, imaging, high-throughput imaging, BODIPY stain. AML12 mouse hepatocytes, oleate lipid droplets. inhibition, % at 6.5 µM. 240,000 tested, 0.4% active. AID 1656, 2009;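 active means lipid droplet intensity inhibited by at least 50%, with more than 500 cells counted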
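Technique: fluorescence imaging, 20x objective, two fields per well / Assay system: AML12 hepatocytes (mouse) / Measure: % inhibition of lipid droplet signal / Doses: 6.5 µM single-point dosing / Incubation: overnight exposure / Reagent: 100 µM oleic acid challenge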
CHT block conf = CHT inhibitors, confirmation, cell-based, membrane potential dye, duplicate | CHT-expressing cells, choline membrane potential dye; LV-to-AA substituted CHT, HEK293 cells | shares compounds with CHT inh | CHT activity remaining % of control (hits give low values), % at 10 µM | 2,400 tested, 70% active;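 active means choline transporter activity left, mean of duplicates at 10 µM, below buffer-only control mean minus 3 SD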;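 further: depolarization triggered by choline at its EC90 following an EC20 pre-addition; 0% = hemicholinium-3 full block and 100% = buffer-only control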
HEK293 MPD ctr = membrane potential effects in parental HEK293, counter-screen for CHT inhibitor project, cell-based, membrane potential dye | shares compounds with CHT inh | choline response; active = decrease or increase beyond buffer ±3SD | membrane potential ratio readout (active if shifted either direction beyond buffer ±3SD; no single direction) at 10 µM | 2,400 tested, 4% active;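 further: parental cells lack the transporter so any hit is non-specific; ratio is peak minus trough fluorescence over baseline after EC90 choline challenge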
* = called active by the depositor; i = inactive; . = no result shown.

SMILES | HSF1 activator | CHT inh | HSF1 inhib | PHOSPHO1 block | CHT PAM | Hep lipid drop | CHT block conf | HEK293 MPD ctr
O=C(O)c1cccc(N=C2NC(=O)C(CO)(CO)S2)c1 | 8 | i | 7 | 30 | i | 0 | . | .
COc1cccc(CNCc2cccnc2)c1OCc1ccccc1 | 8 | i | -9 | 45 | i | 9 | . | .
COc1ccc(CCCc2nnc(SCC(=O)Nc3ccccc3F)o2)cc1 | 5 | i | 7 | -17 | i | 0 | . | .
C/C(CC(=O)Nc1ccc(Cl)cc1C(F)(F)F)=N\NC(=O)c1ccccn1 | 29 | i | 27 | 45 | i | -4 | . | .
CCCNc1nc2c(c(=O)n(C)c(=O)n2C)n1CCC(C)C | -1 | -6.9* | 1 | -2 | i | . | 46%* | i
CCCCc1c(C)nc2ccc(Br)cc2c1SC(N)N | . | . | . | 22 | . | 0 | . | .
Cc1cc2ccccc2n2c(SCC(=O)Nc3ccc(S(=O)(=O)N4CCC(C)CC4)cc3)nnc12 | -5 | i | -2 | 2 | i | -1 | . | .
CC(C)Oc1ccc(/C=N/NC(=O)C(CSCc2ccccc2)NC(=O)c2ccc([N+](=O)[O-])cc2)cc1 (configuration not stated) | 26 | -5.5* | 12 | -4 | i | -10 | i | i
COc1ccc(CN2C(=O)CSC2c2ccccn2)cc1 (configuration not stated) | 2 | i | -6 | 33 | i | 4 | . | .
Cc1c(CCC(=O)NCCCn2ccnc2)c(=O)oc2c(C)c3occ(C(C)(C)C)c3cc12 | 8 | -5.5* | 5 | 34 | i | -15 | 29%* | i
O=C(NCc1ccc2c(c1)OCO2)c1ccc(COc2cc(Cl)ccc2Cl)o1 | -5 | -5.1* | 4 | 12 | i | -16 | i | i
CC(=O)c1ccc(Oc2cc(C)nc(NCc3ccccc3)n2)cc1 | 0 | i | -2 | 9 | i | . | . | .
CCOc1ccc(C2C(=O)N(C3CCCCC3)CC(=O)N2CC2CCCO2)cc1OC (configuration not stated) | -3 | i | 2 | 6 | i | . | . | .
CC(CC(=O)N1CCc2ccccc21)S(=O)(=O)c1ccc2c(c1)NC(=O)CO2 (configuration not stated) | 37 | i | 5 | 32 | i | -4 | . | .
CCOC(=O)CSC1=C(C#N)C(c2ccccc2)C(C(C)=O)=C(C)N1 (configuration not stated) | 21 | -5.7* | 12 | -90 | i | . | i | i
CNC(=O)[C@H]1O[C@@H](n2cnc3c(NCc4cccc(I)c4)ncnc32)[C@H](O)[C@@H]1O | . | -5.2* | . | . | i | . | 44%* | i
Cc1cc(Cl)c(S(=O)(=O)N2CCCC2)cc1OCC(=O)NC1CCCCC1 | 1 | -5.2* | 5 | 26 | i | 3 | 57%* | i
Cc1ccc(C2CC2C(=O)NNC(=S)Nc2cccc(Cl)c2)cc1 (configuration not stated) | -3 | -12* | -2 | -18 | i | -4 | 43%* | i
Cc1ccc(N2CCN(C(=O)C3CCCN(c4ncnc5c4nc4n5CCCCC4)C3)CC2)c(C)c1 (configuration not stated) | -3 | -5.9* | 0 | 42 | i | 0 | 45%* | i
CCNc1sc(C(=O)c2cccs2)c(N)c1-c1nc2ccccc2s1 | 37 | i | 11 | -4 | i | . | . | .
O=[N+]([O-])c1ccc(C[n+]2cccc(O)c2)cc1 | -15 | i | -6 | . | i | . | . | .
